# Results as given in ChEMBL document CHEMBL2417356, “Identification of 2,3-disubstituted pyridines as potent, orally active PDE4 inhibitors” (Bioorg Med Chem, 2013).
# Active and inactive are the calls of the source. The calls are words filed in the database; no cut-off is given here.
# Legend:
# Cavia porcellus [1] = species on record: Cavia porcellus; experiment: Inhibition of Hartley guinea pig eosinophil PDE4 assessed as cAMP hydrolysis at 100 nM by two-step radioisotope method relative to control
# [2] = (§1) Inhibition of Hartley guinea pig eosinophil PDE4 assessed as cAMP hydrolysis by two-step radioisotope method; set-up: species or system Cavia porcellus
# Outline: (§2)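 PDE4 purified from eosinophils of male Hartley guinea pigs (~500 g) given 5 mg polymyxin B. Activity measured by a modified two-step radioisotope method with [3H]cAMP substrate, quantifying hydrolyzed cAMP. IC50 taken as the concentration giving 50% inhibition of hydrolysis, from concentration–response curves. Three experiments per agent.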
# Mus musculus = experiment: Antiinflammatory activity in mouse assessed as inhibition ovalbumin-induced eosinophil infiltration into lung at 10 mg/kg, po administered 30 mins prior to ovalbumin challenge followed by once per day compound administration measured after 2 days relative to vehicle-treated control; assay type: functional
# Outline: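 Male mice, 5 weeks old, OVA-sensitized. Dosed orally 30 min before intranasal OVA challenge and once daily for the next 2 days. Challenge given 7 days after the last sensitizing OVA injection, under anaesthesia. Bronchoalveolar lavage under pentobarbital 3 days post-challenge. BALF diluted 10-fold in Turk's solution and living infiltrated cells counted. % inhibition calculated against vehicle group.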
# Cavia porcellus [3] = species on record: Cavia porcellus; experiment: as §1; outline: as §2
# Cavia porcellus [4] = experiment: Bronchodilatory activity in ovalbumin-treated guinea pig at 10 mg/kg, po administered 1 hr prior to ovalbumin challenge relative to vehicle-treated control; assay type: functional
# Outline: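 Male guinea pigs OVA-sensitized at 3 weeks old, studied 6 weeks later. Anesthetized, tracheally cannulated and ventilated with room air at 60 strokes/min. Air-overflow measured by the Konzett-Rössler method. Bronchospasm induced by i.v. OVA via hind-paw vein. Peak response taken within 10 min of challenge as % of theoretical maximum. Oral dosing 1 h before challenge; % inhibition against vehicle.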
SMILES,inhibition (Cavia porcellus [1]),IC50 [2],other results
Brc1cccc(Sc2ncccc2OCCCCc2cccnc2)c1,5%,–,–
Brc1cccc(Sc2ncccc2OCCCc2ccccn2)c1,10%,–,–
COc1ccc(C2CNC(=O)C2)cc1OC1CCCC1 (centres undefined) [ROLIPRAM],–,0.054 µM,inhibition in vivo at 10 mg/kg (Mus musculus): 39%
Brc1cccc(Sc2ncccc2OCCCc2cccnc2)c1,69%,–,–
Brc1cccc(Sc2ncccc2OCCc2ccncc2)c1,56%,–,–
Brc1cccc(Sc2ncccc2OCCCCc2ccncc2)c1,3%,–,–
Brc1cccc(Sc2ncccc2OCCc2cccnc2)c1,60%,–,–
O=C(c1cccc(Br)c1)c1ccccn1,–,–,inhibition (Cavia porcellus [3]): inactive
N#CCCCOc1cccnc1Sc1cccc(Br)c1,–,0.104 µM,–
Brc1cccc(Sc2ncccc2OCCCc2ccncc2)c1,80%,0.034 µM,Activity (Cavia porcellus [4]): 77%; inhibition in vivo at 10 mg/kg (Mus musculus): 50%
